Article PMC9214849 (Chemical Science, 2022)

Columns and labels:
[1] = tested on: SH-SY5Y cells; experiment: MTT cell viability, SH-SY5Y; assay type: cell-based, human; settings: pure amyloid 20 μM, 24 h
[2] = target: T1, human calcitonin1-32 (hCT) (Homo sapiens, UniProt P01258); experiment: CD secondary structure, hCT; assay type: biochemical; settings: pure 20 μM, 10 mM sodium phosphate pH 7.4, 37 °C, 24–72 h, BeStSel
T1 sequence (P01258 85-116): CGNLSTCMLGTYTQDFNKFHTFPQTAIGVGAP
Procedure, shortened: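 Aβ, hIAPP or hCT at 20 μM, alone or co-incubated with test defensin at 37 °C. Circular dichroism spectra were deconvoluted with BestSel into secondary-structure fractions, including β-structure content.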

[3] = target: T1, human calcitonin1-32 (hCT); experiment: AFM morphology of aggregates, hCT; assay type: biochemical; settings: pure hCT 20 μM, 24 h
Procedure, shortened: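 AFM imaging of samples taken at different time points of the ThT kinetics runs. hCT at 20 μM was incubated alone or with 5–20 μM test defensin at 37 °C. Fibril heights and lengths were measured from the images.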

[4] = tested on: SH-SY5Y cells; experiment: LDH cytotoxicity, SH-SY5Y; assay type: cell-based, human; settings: pure amyloid 20 μM, 24 h; % of positive control
[5] = tested on: Escherichia coli; settings: cited from earlier work
[6] = tested on: Candida albicans, Escherichia coli, Enterococcus faecalis, and Staphylococcus epidermidis; settings: ref 41,42 (Aβ); 43 (hIAPP); 44,45 (GNNQQNY); 46 (KLVFFGAIL); cited from earlier work
[7] = tested on: RIN-m5F cells; experiment: LDH cytotoxicity, RIN-m5F; assay type: cell-based, rat; settings: pure amyloid 20 μM, 24 h; % of positive control
[8] = tested on: Staphylococcus aureus; settings: cited from earlier work
[9] = tested on: RIN-m5F cells; experiment: MTT cell viability, RIN-m5F; assay type: cell-based, rat; settings: pure amyloid 20 μM, 24 h
[10] = target: human islet amyloid polypeptide1-37 (hIAPP) (Homo sapiens, UniProt P10997); experiment: CD secondary structure, hIAPP; assay type: biochemical; settings: pure 20 μM, 10 mM sodium phosphate pH 7.4, 37 °C, 24–72 h, BeStSel
human islet amyloid polypeptide1-37 (hIAPP), sequence (P10997 34-70): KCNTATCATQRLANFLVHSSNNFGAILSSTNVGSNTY
Procedure, shortened: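 Samples held 20 μM hIAPP with 0, 5 or 20 μM defensin. Circular dichroism spectra were recorded on the aggregates. Secondary-structure fractions, including β-structure content, were fitted from the spectra with BestSel.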

CC[C@H](C)[C@H](NC(=O)[C@H](C)NC(=O)[C@@H](NC(=O)[C@H](CCC(N)=O)NC(=O)[C@@H]1CCCN1C(=O)[C@H](Cc1ccccc1)NC(=O)[C@@H](NC(=O)[C@H](Cc1c[nH]cn1)NC(=O)[C@H](Cc1ccccc1)NC(=O)[C@H](CCCCN)NC(=O)[C@H](CC(N)=O)NC(=O)[C@H](Cc1ccccc1)NC(=O)[C@H](CC(=O)O)NC(=O)[C@H](CCC(N)=O)NC(=O)[C@@H](NC(=O)[C@H](Cc1ccc(O)cc1)NC(=O)[C@@H](NC(=O)CNC(=O)[C@H](CC(C)C)NC(=O)[C@H](CCSC)NC(=O)[C@@H]1CSSC[C@H](N)C(=O)NCC(=O)N[C@@H](CC(N)=O)C(=O)N[C@@H](CC(C)C)C(=O)N[C@@H](CO)C(=O)N[C@@H]([C@@H](C)O)C(=O)N1)[C@@H](C)O)[C@@H](C)O)[C@@H](C)O)[C@@H](C)O)C(=O)NCC(=O)N[C@H](C(=O)NCC(=O)N[C@@H](C)C(=O)N1CCC[C@H]1C(N)=O)C(C)C [hCT]
cell viability [1]: 67% | β-structure content [2]: 56.4% | average height of fibrils [3]: 16 nm | average length of fibrils ([3]; N up to 40): 477 nm | cell toxicity [4]: 35%

CC[C@H](C)[C@H](NC(=O)[C@H](C)NC(=O)CNC(=O)[C@H](Cc1ccccc1)NC(=O)[C@H](CC(N)=O)NC(=O)[C@H](CC(N)=O)NC(=O)[C@H](CO)NC(=O)[C@H](CO)NC(=O)[C@H](Cc1c[nH]cn1)NC(=O)[C@@H](NC(=O)[C@H](CC(C)C)NC(=O)[C@H](Cc1ccccc1)NC(=O)[C@H](CC(N)=O)NC(=O)[C@H](C)NC(=O)[C@H](CC(C)C)NC(=O)[C@H](CCCNC(=N)N)NC(=O)[C@H](CCC(N)=O)NC(=O)[C@@H](NC(=O)[C@H](C)NC(=O)[C@@H]1CSSC[C@H](NC(=O)[C@@H](N)CCCCN)C(=O)N[C@@H](CC(N)=O)C(=O)N[C@@H]([C@@H](C)O)C(=O)N[C@@H](C)C(=O)N[C@@H]([C@@H](C)O)C(=O)N1)[C@@H](C)O)C(C)C)C(=O)N[C@@H](CC(C)C)C(=O)N[C@@H](CO)C(=O)N[C@@H](CO)C(=O)N[C@H](C(=O)N[C@@H](CC(N)=O)C(=O)N[C@H](C(=O)NCC(=O)N[C@@H](CO)C(=O)N[C@@H](CC(N)=O)C(=O)N[C@H](C(=O)N[C@@H](Cc1ccc(O)cc1)C(N)=O)[C@@H](C)O)C(C)C)[C@@H](C)O [hIAPP]
bacteria growth [5]: hinder Staphylococcus aureus and Escherichia coli bacteria growth | antibacterial and antifungal activities [6]: antibacterial and antifungal activities | cell toxicity [7]: 25% | bacteria growth [8]: hinder Staphylococcus aureus and Escherichia coli bacteria growth | cell viability [9]: 55% | β-structure content [10]: 48.5%

GNNQQNY
antibacterial and antifungal activities [6]: antibacterial and antifungal activities

KLVFFGAIL
antibacterial and antifungal activities [6]: antibacterial and antifungal activities
